How the values were obtained:
[1] = biological target: Proto-oncogene tyrosine-protein kinase Src (Homo sapiens, UniProt P12931); test: Inhibition of SRC (unknown origin) by ELISA
[2] = Cmax in Sprague-Dawley rat at 3 mg/kg, po via gavage measured up to 24 hrs by LC-MS analysis; format: ADME, organism-based; set-up: route oral, dose 3 mg/kg, time <=24; conditions: in vivo
Outline: (§1)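 Male Sprague-Dawley rats (n = 3) dosed once by oral gavage at 3 mg/kg as a solution in 5% DMSO/95% (0.5% CMC-Na). Blood sampled at 0.25, 0.5, 1, 2, 4, 6, 8 and 24 h, kept on wet ice, serum separated by centrifugation and stored at -20 °C. Serum levels measured by LC-MS/MS; parameters reported as means.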

[3] = biological target: Receptor tyrosine-protein kinase erbB-2 (Homo sapiens, UniProt P04626); test: Inhibition of ERBB2 (unknown origin) by ELISA
[4] = biological target: Hepatocyte growth factor receptor (Homo sapiens, UniProt P08581); test: Inhibition of c-met phosphorylation at Y1234/Y1235 residues in human MKN-45 cells by Western blot analysis; format: cell-based; conditions: dose 2.5-20 nM
Outline: (§2)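 Cells in exponential growth (BaF3 engineered to stably express constitutively active human wild-type TEL-Axl; MKN-45) exposed to the indicated concentrations for 2 h, then lysed in 1× SDS sample buffer. Phosphorylated proteins detected by Western blot.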

[5] = biological target: T1, Tyrosine-protein kinase receptor UFO (Homo sapiens, UniProt P30530); test: Inhibition of AXL (unknown origin) by ELISA
T1 sequence (P30530 whole entry): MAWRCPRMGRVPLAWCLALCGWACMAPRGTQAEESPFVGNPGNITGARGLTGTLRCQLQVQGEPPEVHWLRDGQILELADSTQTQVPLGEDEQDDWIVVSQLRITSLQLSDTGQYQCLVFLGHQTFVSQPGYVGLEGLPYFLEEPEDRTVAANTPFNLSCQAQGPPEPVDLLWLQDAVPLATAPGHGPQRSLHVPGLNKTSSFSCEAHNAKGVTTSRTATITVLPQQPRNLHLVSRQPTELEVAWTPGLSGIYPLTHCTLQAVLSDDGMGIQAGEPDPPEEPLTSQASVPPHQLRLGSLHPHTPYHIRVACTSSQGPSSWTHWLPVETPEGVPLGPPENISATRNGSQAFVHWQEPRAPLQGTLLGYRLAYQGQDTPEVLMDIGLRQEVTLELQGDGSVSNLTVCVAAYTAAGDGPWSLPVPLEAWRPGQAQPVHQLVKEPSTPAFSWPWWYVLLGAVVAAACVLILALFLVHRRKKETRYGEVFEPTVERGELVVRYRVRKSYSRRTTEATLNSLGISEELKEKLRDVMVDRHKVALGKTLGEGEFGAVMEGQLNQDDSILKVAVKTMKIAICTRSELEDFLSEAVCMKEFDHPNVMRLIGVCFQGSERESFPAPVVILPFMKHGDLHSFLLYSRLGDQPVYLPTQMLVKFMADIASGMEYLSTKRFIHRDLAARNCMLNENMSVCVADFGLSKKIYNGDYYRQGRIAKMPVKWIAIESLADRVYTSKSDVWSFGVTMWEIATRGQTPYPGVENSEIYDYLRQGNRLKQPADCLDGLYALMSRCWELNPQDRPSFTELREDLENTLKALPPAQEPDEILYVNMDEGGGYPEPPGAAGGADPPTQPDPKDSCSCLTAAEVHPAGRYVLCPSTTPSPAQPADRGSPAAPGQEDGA

BaF3 = test: Antitumor activity against mouse BaF3 cells stably expressing human TEL-AXL xenografted in nude mouse assessed as tumor growth inhibition at 50 to 100 mg/kg, po administered once daily for 14 consecutive days relative to control; format: functional; conditions: dose 50-100 mg/kg; time 14 day
[6] = biological target: Mast/stem cell growth factor receptor Kit (Homo sapiens, UniProt P10721); test: Inhibition of Kit(unknown origin) by ELISA
[7] = biological target: T2, Tyrosine-protein kinase receptor UFO (Mus musculus) (UniProt Q00993); test: Inhibition of AXL phosphorylation in mouse BaF3 by Western blot analysis; conditions: dose 0.1-10 nM; outline: as §2
T2 sequence (whole entry): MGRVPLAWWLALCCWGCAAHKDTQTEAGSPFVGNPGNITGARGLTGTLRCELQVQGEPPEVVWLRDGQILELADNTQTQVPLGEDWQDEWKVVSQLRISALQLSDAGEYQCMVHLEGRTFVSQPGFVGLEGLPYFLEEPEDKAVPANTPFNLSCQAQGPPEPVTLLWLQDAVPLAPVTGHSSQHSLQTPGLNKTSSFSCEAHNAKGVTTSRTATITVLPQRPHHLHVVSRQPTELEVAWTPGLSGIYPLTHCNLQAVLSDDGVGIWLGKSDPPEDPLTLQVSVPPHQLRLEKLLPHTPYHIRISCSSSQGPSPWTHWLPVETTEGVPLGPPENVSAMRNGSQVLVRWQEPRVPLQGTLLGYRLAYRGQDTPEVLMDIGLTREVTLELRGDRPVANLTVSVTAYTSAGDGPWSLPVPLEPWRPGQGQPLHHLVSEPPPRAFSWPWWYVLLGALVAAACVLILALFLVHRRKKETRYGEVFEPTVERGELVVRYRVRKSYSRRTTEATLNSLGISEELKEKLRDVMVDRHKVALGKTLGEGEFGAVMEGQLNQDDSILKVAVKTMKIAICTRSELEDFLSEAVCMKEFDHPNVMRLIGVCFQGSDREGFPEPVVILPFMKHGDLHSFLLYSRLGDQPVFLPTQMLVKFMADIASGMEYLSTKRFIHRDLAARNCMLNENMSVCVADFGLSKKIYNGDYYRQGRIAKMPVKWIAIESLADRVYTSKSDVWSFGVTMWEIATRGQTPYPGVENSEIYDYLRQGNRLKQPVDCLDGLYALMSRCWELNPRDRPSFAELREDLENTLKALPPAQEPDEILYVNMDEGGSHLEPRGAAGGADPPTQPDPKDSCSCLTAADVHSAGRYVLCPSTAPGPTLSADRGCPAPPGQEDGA

MKN-45 = test: Antiproliferative activity against human MKN-45 cells incubated for 72 hrs; format: functional, cell-based; conditions: MKN-45, 72 h
Outline: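 MKN-45 cells (MET-amplified gastric carcinoma) grown in the supplier-recommended medium and serum, seeded at low density and treated the next day across a concentration range for 72 h. Proliferation read by SRB or CCK-8. IC50 obtained from a four-parameter concentration-response fit; mean ± SD of two independent assays.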

[8] = Half life in Sprague-Dawley rat at 3 mg/kg, po via gavage measured up to 24 hrs by LC-MS analysis; format: ADME, organism-based; conditions: in vivo; outline: as §1

Receptor tyrosine-protein kinase erbB-2, sequence (P04626 whole entry): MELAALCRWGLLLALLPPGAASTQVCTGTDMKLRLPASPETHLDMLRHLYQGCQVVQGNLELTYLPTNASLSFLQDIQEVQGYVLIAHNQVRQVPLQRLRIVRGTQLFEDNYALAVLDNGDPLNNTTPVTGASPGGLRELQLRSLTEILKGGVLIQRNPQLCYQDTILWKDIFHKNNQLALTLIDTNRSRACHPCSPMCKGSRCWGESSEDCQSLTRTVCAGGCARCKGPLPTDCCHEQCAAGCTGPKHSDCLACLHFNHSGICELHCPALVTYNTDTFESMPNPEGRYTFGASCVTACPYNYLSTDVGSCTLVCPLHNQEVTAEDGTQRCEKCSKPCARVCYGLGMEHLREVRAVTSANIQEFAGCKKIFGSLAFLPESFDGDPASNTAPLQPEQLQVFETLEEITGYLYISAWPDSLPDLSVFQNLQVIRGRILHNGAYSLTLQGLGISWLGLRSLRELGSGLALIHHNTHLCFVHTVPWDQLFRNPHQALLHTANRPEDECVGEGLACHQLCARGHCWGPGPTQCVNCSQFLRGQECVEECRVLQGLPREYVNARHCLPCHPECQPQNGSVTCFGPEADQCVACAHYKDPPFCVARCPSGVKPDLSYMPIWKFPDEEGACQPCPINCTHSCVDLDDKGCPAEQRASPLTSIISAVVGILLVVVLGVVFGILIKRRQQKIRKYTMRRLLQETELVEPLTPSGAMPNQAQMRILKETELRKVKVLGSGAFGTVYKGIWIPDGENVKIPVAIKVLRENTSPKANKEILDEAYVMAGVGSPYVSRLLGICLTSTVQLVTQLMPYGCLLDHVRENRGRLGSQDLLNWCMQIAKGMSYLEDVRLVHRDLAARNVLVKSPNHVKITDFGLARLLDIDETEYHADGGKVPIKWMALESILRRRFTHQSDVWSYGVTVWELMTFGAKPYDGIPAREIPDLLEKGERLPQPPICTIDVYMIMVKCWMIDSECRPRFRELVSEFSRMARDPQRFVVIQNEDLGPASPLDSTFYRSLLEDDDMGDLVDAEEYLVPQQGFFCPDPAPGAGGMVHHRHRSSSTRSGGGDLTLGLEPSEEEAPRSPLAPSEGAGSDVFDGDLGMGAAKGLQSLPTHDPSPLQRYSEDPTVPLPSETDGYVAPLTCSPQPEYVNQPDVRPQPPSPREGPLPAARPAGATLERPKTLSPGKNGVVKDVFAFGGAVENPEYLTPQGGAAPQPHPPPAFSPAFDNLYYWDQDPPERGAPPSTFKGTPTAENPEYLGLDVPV
Hepatocyte growth factor receptor, sequence (P08581 whole entry): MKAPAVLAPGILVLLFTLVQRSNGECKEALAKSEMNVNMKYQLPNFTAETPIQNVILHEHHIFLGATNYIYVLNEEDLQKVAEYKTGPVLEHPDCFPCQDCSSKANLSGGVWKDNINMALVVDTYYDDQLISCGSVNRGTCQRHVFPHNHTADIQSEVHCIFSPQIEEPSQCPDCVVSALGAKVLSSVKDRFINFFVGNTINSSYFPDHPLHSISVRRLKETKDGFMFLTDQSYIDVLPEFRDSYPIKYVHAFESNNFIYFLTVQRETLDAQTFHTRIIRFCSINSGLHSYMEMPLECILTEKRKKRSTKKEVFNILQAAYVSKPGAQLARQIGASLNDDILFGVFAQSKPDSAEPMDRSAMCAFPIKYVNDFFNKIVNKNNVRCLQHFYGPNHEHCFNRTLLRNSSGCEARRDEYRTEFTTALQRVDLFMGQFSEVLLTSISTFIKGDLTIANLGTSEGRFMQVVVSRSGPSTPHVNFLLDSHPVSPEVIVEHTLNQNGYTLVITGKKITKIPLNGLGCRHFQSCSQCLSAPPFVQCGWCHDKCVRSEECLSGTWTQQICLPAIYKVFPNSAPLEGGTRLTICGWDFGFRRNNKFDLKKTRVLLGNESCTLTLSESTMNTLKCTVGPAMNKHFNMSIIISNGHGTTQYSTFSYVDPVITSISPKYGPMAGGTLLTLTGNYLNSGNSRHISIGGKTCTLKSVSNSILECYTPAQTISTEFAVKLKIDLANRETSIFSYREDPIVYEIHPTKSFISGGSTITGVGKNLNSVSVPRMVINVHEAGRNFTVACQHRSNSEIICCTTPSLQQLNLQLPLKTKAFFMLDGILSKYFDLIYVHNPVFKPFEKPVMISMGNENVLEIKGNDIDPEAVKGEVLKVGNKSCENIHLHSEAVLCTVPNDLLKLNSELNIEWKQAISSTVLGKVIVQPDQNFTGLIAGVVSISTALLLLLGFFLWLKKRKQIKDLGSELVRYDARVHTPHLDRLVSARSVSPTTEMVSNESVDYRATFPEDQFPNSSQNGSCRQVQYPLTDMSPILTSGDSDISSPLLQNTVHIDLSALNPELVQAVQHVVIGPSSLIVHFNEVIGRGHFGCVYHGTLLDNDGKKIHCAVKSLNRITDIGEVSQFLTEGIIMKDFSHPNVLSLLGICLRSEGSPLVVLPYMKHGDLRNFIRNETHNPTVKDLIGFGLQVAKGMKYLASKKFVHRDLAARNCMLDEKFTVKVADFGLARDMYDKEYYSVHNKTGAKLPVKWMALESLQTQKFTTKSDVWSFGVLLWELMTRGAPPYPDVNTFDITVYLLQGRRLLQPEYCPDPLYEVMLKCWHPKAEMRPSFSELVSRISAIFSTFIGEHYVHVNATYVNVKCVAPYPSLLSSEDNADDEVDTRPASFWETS
Proto-oncogene tyrosine-protein kinase Src, sequence (P12931 2-536 limits assumed): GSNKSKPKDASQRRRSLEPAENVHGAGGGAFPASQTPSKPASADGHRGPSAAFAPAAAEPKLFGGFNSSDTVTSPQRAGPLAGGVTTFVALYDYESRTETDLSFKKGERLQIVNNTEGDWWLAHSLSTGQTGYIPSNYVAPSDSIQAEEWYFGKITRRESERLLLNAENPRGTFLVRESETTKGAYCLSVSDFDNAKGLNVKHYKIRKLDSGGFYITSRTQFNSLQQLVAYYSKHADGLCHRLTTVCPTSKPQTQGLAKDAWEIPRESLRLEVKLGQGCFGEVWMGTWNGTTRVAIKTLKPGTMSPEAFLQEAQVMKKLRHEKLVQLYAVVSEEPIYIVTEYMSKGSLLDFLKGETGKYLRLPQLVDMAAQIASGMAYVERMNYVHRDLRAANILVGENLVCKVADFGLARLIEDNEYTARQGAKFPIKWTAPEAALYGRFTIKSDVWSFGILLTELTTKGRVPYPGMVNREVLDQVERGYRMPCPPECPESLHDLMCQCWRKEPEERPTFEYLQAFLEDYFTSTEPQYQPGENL
Mast/stem cell growth factor receptor Kit, sequence (P10721 whole entry): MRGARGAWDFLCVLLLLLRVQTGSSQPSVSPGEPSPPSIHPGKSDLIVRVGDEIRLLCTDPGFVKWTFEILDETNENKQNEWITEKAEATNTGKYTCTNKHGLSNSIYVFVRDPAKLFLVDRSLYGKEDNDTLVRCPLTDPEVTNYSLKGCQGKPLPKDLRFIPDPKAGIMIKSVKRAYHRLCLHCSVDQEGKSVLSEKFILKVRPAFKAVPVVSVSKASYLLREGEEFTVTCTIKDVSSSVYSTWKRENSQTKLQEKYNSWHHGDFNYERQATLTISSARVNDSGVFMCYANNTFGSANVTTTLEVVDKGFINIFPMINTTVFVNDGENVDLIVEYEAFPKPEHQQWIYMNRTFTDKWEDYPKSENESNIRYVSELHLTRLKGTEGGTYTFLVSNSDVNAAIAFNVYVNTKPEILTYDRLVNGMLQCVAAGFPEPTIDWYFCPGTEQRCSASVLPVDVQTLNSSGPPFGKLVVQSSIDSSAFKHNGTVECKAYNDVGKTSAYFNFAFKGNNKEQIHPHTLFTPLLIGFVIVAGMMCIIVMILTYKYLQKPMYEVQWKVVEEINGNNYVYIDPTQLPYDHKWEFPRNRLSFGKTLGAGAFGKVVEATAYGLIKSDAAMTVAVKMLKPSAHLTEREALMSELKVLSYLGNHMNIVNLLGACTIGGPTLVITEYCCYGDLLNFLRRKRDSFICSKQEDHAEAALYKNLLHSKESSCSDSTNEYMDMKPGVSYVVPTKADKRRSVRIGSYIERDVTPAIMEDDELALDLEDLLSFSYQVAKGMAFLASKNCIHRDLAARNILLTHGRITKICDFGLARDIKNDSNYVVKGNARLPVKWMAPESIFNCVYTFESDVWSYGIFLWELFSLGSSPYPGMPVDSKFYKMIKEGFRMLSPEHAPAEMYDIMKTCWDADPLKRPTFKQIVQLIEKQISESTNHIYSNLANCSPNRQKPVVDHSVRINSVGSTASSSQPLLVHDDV

IC50 [1]: > 1 µM
Cmax [2]: 14100 ng/mL
IC50 [3]: > 1 µM
inhibition [4]: Dose-Dependent Effect
IC50 [5]: < 0.0002 µM
IC50 [6]: > 1 µM
inhibition [7]: Dose-Dependent Effect
IC50 (MKN-45): 0.0132 µM
half-life [8]: 2.74 h
Compound: CC(C)n1cc(C(=O)Nc2cc(F)c(-c3c[nH]c4ncnc(N)c34)cc2F)c(=O)c(-c2ccc(F)cc2)c1
TGI (BaF3): 67.4%
